Values after ≈ are worked out from the molar mass of the structure shown. Active and inactive are the calls of the source. No cut-off for these calls is given here.
Legend:
Pseudomonas aeruginosa = assay: Antibacterial activity against Pseudomonas aeruginosa after 24 hrs by agar cup diffusion method; type: functional
Summary of the method: (§1)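 Nutrient agar seeded with culture, poured 3–4 mm; six 10 mm cups per plate, one as DMF solvent control. Compounds dissolved in DMF (stock 1 mg/mL), two-fold serial dilutions 32–512 µg/mL, 0.1 mL per cup. Incubation 24 h at 37 °C; inhibition zone diameter read in mm. MIC taken as intercept of log concentration versus zone diameter plot; ciprofloxacin reference.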

[1] = Nitric oxide release in phosphate buffer at pH 7.4 after 1 hr by Griess diazotization reaction method in presence of L-cysteine; set-up: concentration or dose not given beside the values
Summary of the method: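 Incubation in pH 7.4 phosphate buffer with L-cysteine for 1 h at 37 °C. Then 1 mL of mixture treated with Griess reagent (sulfanilamide, N-naphthylethylenediamine, phosphoric acid); absorbance read at 540 nm after 25 min. Nitrite quantified against sodium nitrite standard curve; % release = found/theoretical NO × 100.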

Escherichia coli = assay: Antibacterial activity against Escherichia coli C-600 after 24 hrs by agar cup diffusion method; type: functional; summary of the method: as §1
Bacillus subtilis = assay: Antibacterial activity against Bacillus subtilis after 24 hrs by agar cup diffusion method; type: functional; summary of the method: as §1
Staphylococcus aureus = assay: Antibacterial activity against Staphylococcus aureus NCTC 6571 after 24 hrs by agar cup diffusion method; type: functional; summary of the method: as §1
Rattus norvegicus [2] = assay: Antiinflammatory activity in albino rat assessed as inhibition of carrageenan-induced paw edema at 100 mg/kg, po administered 30 mins prior to carrageenan challenge measured after 1 hr; type: functional
Summary of the method: (§2)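 Male albino rats, 140–150 g, groups of 5, acclimatized 3 days, water only on the last day. Oral dosing in carboxymethylcellulose vehicle 30 min before subplantar 1% carrageenan (0.1 mL) into one hind paw; contralateral paw given saline. Paw thickness by digital plethysmometer at 0–5 h. Percent inhibition from difference between paws, treated versus vehicle control; indomethacin reference; mean ± SEM.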

Rattus norvegicus [3] = assay: Antiinflammatory activity in albino rat assessed as inhibition of carrageenan-induced paw edema at 100 mg/kg, po administered 30 mins prior to carrageenan challenge measured after 2 hrs; type: functional; summary of the method: as §2
Rattus norvegicus [4] = assay: Antiinflammatory activity in albino rat assessed as inhibition of carrageenan-induced paw edema at 100 mg/kg, po administered 30 mins prior to carrageenan challenge measured after 3 hrs; type: functional; summary of the method: as §2
Rattus norvegicus [5] = assay: Antiinflammatory activity in albino rat assessed as inhibition of carrageenan-induced paw edema at 100 mg/kg, po administered 30 mins prior to carrageenan challenge measured after 4 hrs; type: functional; summary of the method: as §2
Rattus norvegicus [6] = assay: Antiinflammatory activity in albino rat assessed as inhibition of carrageenan-induced paw edema at 100 mg/kg, po administered 30 mins prior to carrageenan challenge measured after 5 hrs; type: functional; summary of the method: as §2
Rattus norvegicus [7] = assay: Gastrointestinal toxicity in albino rat assessed as ulcer index at 100 mg/kg, po; type: organism-based; set-up: dose 100 mg/kg, route oral; settings: in vivo
Summary of the method: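 Rats from the paw edema study killed by ether overdose; stomachs removed, opened and examined for visible lesions. Each lesion scored 0–5 by length (0 none, 1 petechiae, 2 <1 mm, 3 1–2 mm, 4 2–4 mm, 5 >4 mm erosions). Scores summed per rat; group ulcer index is the mean lesion score.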

Rattus norvegicus [8] = assay: Gastrointestinal toxicity in albino rat assessed as incidence of gastric ulceration at 100 mg/kg, po by histopathological study; type: organism-based, Stomach; set-up: dose 100 mg/kg, route oral; settings: in vivo
Summary of the method: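 Gastric sections dewaxed, rehydrated, stained with haematoxylin 5–7 min, differentiated in 1% HCl in 70% alcohol, stained with 1% eosin 10 min, dehydrated, cleared in xylene, mounted and examined by light microscopy.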

Rattus norvegicus [9] = assay: Gastroprotective activity in albino rat assessed as preventive index at 100 mg/kg, po; type: functional
Summary of the method: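 Preventive index = (UI of ulcered group − UI of treated group)/UI of ulcered group × 100. UI from lesion scoring (0–5 by erosion length) of stomachs of rats from the paw edema study.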

Row | Compound | MIC (Pseudomonas aeruginosa) | Activity [1] | MIC (Escherichia coli; C-600, 24 h) | MIC (Bacillus subtilis) | MIC (Staphylococcus aureus) | inhibition in vivo at 100 mg/kg (Rattus norvegicus [2]) | inhibition in vivo at 100 mg/kg (Rattus norvegicus [3]) | inhibition in vivo at 100 mg/kg (Rattus norvegicus [4]) | inhibition in vivo at 100 mg/kg (Rattus norvegicus [5]) | inhibition in vivo at 100 mg/kg (Rattus norvegicus [6]) | UI (Rattus norvegicus [7]) | Activity (Rattus norvegicus [8]) | PI (Rattus norvegicus [9]) | MIC (Escherichia coli) | MIC (Staphylococcus aureus; NCTC 6571, 24 h)
1 | O=C(OCCO[N+](=O)[O-])c1nn(-c2ccccc2)c(-c2ccccc2)c1C(=O)c1ccccc1 | 11.3 µg/mL (≈ 24.7 µM) | 7.1% | 15.3 µg/mL (≈ 33.4 µM) | 21.7 µg/mL (≈ 47.4 µM) | inactive | 29.1% | 35% | 47.6% | 58.8% | 71% | 7.5 |  |  |  | 
2 | CC(=O)c1ccc(NC(=O)c2nn(-c3ccccc3)c(-c3ccccc3)c2C(=O)c2ccccc2)cc1 | 32.4 µg/mL (≈ 66.7 µM) |  | 39.9 µg/mL (≈ 82.2 µM) | 1.75 µg/mL (≈ 3.6 µM) | inactive | 29.1% | 45.5% | 45% | 47.6% | 61.8% | 11 |  |  |  | 
3 | C/C(=N\O)c1ccc(NC(=O)c2nn(-c3ccccc3)c(-c3ccccc3)c2C(=O)c2ccccc2)cc1 | 27.2 µg/mL (≈ 54.4 µM) | 11.6% | 1.62 µg/mL (≈ 3.24 µM) | 90.4 µg/mL (≈ 181 µM) | inactive | 16.4% | 33.3% | 33.3% | 51.5% | 62.3% | 4 |  |  |  | 
4 | O=C(c1ccccc1)c1c(C(=O)N2CCN(C(=O)CCl)CC2)nn(-c2ccccc2)c1-c1ccccc1 | 61.5 µg/mL (≈ 120 µM) |  | 1.37 µg/mL (≈ 2.67 µM) | 11.2 µg/mL (≈ 21.8 µM) | inactive |  |  |  |  |  |  |  |  |  | 
5 | Cc1ccc(NC(=O)c2nn(-c3ccccc3)c(-c3ccccc3)c2/C(=N/O)c2ccccc2)cc1 | 7.99 µg/mL (≈ 16.9 µM) | 10.1% | 28.6 µg/mL (≈ 60.6 µM) | 2.87 µg/mL (≈ 6.07 µM) | inactive | 12.7% | 20% | 36.5% | 45.6% | 82.6% | 3 |  |  |  | 
6 | O=C(c1ccccc1)c1c(C(=O)N2CCN(C(=O)CO[N+](=O)[O-])CC2)nn(-c2ccccc2)c1-c1ccccc1 | 93.3 µg/mL (≈ 173 µM) | 13.8% | 64 µg/mL (≈ 119 µM) | 2.45 µg/mL (≈ 4.54 µM) | inactive | 45.5% | 30% | 43% | 45.6% | 68.1% | 5.5 | Non-toxic | 76.08% |  | 
7 | O=C(OCCO)c1nn(-c2ccccc2)c(-c2ccccc2)c1C(=O)c1ccccc1 | 1.29 µg/mL (≈ 3.13 µM) |  | 7.95 µg/mL (≈ 19.3 µM) | 3.88 µg/mL (≈ 9.41 µM) | inactive | 19.7% | 51.5% | 66.4% | 68.6% | 71.7% | 9 |  |  |  | 
8 | O=C(O)c1nn(-c2ccccc2)c(-c2ccccc2)c1C(=O)c1ccccc1 | 1.92 µg/mL (≈ 5.21 µM) |  | 16.1 µg/mL (≈ 43.7 µM) | 10.8 µg/mL (≈ 29.2 µM) | inactive | 32.7% | 35% | 36.5% | 51.5% | 56.6% | 8 |  |  |  | 
9 | O=C(Nc1ccc(Cl)cc1)c1nn(-c2ccccc2)c(-c2ccccc2)c1C(=O)c1ccccc1 | 25.1 µg/mL (≈ 52.5 µM) |  |  | inactive | inactive | 45.5% | 40% | 35% | 36.5% | 55.9% | 20.3 | Toxic |  | inactive | 
10 | Cc1ccc(NC(=O)c2nn(-c3ccccc3)c(-c3ccccc3)c2C(=O)c2ccccc2)cc1 | 4.3 µg/mL (≈ 9.4 µM) |  | 16.1 µg/mL (≈ 35.3 µM) | 33.8 µg/mL (≈ 73.9 µM) | inactive | 42.5% | 29.1% | 28.3% | 30.2% | 51.2% | 4 |  |  |  | 
11 | COc1ccc2c(c1)c(CC(=O)O)c(C)n2C(=O)c1ccc(Cl)cc1 [INDOMETHACIN] |  |  |  |  |  |  |  |  |  |  | 69.5 |  |  |  | 
12 | O=C(Nc1ccc(S(=O)(=O)Nc2ncccn2)cc1)c1nn(-c2ccccc2)c(-c2ccccc2)c1C(=O)c1ccccc1 | 44.3 µg/mL (≈ 73.8 µM) |  |  | 47 µg/mL (≈ 78.3 µM) | inactive | 18.2% | 18.2% | 25% | 27% | 41.2% | 9.3 |  |  | inactive | 
13 | O=C(O)c1ccc(NC(=O)c2nn(-c3ccccc3)c(-c3ccccc3)c2/C(=N/O)c2ccccc2)cc1 | 13.6 µg/mL (≈ 27.1 µM) | 9.3% | 2.8 µg/mL (≈ 5.57 µM) | 29.5 µg/mL (≈ 58.7 µM) |  | 45.5% | 45% | 47.6% | 61.8% | 81.2% | 8.5 |  |  |  | 50.5 µg/mL (≈ 100 µM)
14 | O=C(c1ccccc1)c1c(C(=O)N2CCNCC2)nn(-c2ccccc2)c1-c1ccccc1 | 84.5 µg/mL (≈ 194 µM) |  | 1.92 µg/mL (≈ 4.4 µM) | 2.18 µg/mL (≈ 4.99 µM) | inactive | 35% | 41.7% | 28.6% | 51.5% | 66.7% | 23 | Toxic |  |  | 
15 | O=C(O)c1ccc(NC(=O)c2nn(-c3ccccc3)c(-c3ccccc3)c2C(=O)c2ccccc2)cc1 | 25.3 µg/mL (≈ 52 µM) |  | 30.9 µg/mL (≈ 63.4 µM) | 34.8 µg/mL (≈ 71.4 µM) |  | 23.6% | 25% | 27% | 41.2% | 46.4% | 17 |  |  |  | 64 µg/mL (≈ 131 µM)
16 | O=C(Nc1ccc(S(=O)(=O)Nc2ncccn2)cc1)c1nn(-c2ccccc2)c(-c2ccccc2)c1/C(=N/O)c1ccccc1 | 23.3 µg/mL (≈ 37.9 µM) | 7.4% | 30.9 µg/mL (≈ 50.1 µM) | 54.7 µg/mL (≈ 88.8 µM) | inactive | 16.4% | 26.7% | 31.7% | 51.5% | 56.5% | 7.6 |  |  |  | 
17 | COc1ccc(NC(=O)c2nn(-c3ccccc3)c(-c3ccccc3)c2C(=O)c2ccccc2)cc1 | 22.9 µg/mL (≈ 48.4 µM) |  | 4.5 µg/mL (≈ 9.5 µM) | 43.8 µg/mL (≈ 92.5 µM) | inactive | 40% | 42.5% | 28.3% | 43% | 52.9% | 33.3 |  |  |  | 
18 | COc1ccc(NC(=O)c2nn(-c3ccccc3)c(-c3ccccc3)c2/C(=N/O)c2ccccc2)cc1 | 9.7 µg/mL (≈ 19.9 µM) | 8% | 2.88 µg/mL (≈ 5.9 µM) | 43.9 µg/mL (≈ 89.8 µM) | inactive | 30.9% | 25% | 36.5% | 51.5% | 56.5% | 8.5 |  | 74% |  | 
19 | O=C(O)c1cn(C2CC2)c2cc(N3CCNCC3)c(F)cc2c1=O [CIPROFLOXACIN] | 30.8 µg/mL (≈ 93 µM) |  | 1.2 µg/mL (≈ 3.62 µM) | 0.61 µg/mL (≈ 1.84 µM) |  |  |  |  |  |  |  |  |  |  | 52.4 µg/mL (≈ 158 µM)
20 | O=C(Nc1ccc(Cl)cc1)c1nn(-c2ccccc2)c(-c2ccccc2)c1/C(=N/O)c1ccccc1 | 10.3 µg/mL (≈ 20.9 µM) | 7.8% | 14.1 µg/mL (≈ 28.6 µM) | 5.82 µg/mL (≈ 11.8 µM) |  | 23.6% | 23.3% | 47.6% | 55.9% | 60.9% | 7.5 | Non-toxic |  |  | 90.4 µg/mL (≈ 183 µM)
21 | O=C(OCCBr)c1nn(-c2ccccc2)c(-c2ccccc2)c1C(=O)c1ccccc1 | 6.04 µg/mL (≈ 12.7 µM) |  | 24 µg/mL (≈ 50.6 µM) | 47.5 µg/mL (≈ 99.9 µM) | inactive | 25.4% | 28.4% | 30.2% | 41.2% | 52.2% | 11 |  |  |  | 
